The IC50 is the midpoint of a concentration-inhibition curve.

Experiment [1] deals with Transcription factor p65 (Human, UniProt Q04206). As to the kind of experiment: Inhibition of NFkappa p65 isolated from nuclear extract of human HeLa cells assessed as blockade of binding to biotinylated consesus sequence by chemiluminescence assay. The gist of the method: (§1)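 ELISA-format transcription factor assay. HeLa nuclear extract was treated with samples, and activated p50 or p65 bound to a biotinylated consensus sequence was detected by chemiluminescence on a plate reader. IC50 reported in μM.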

Experiment [2] has as its target T1, Nuclear factor NF-kappa-B p105 subunit (Homo sapiens, UniProt P19838).
T1 sequence (P19838 whole entry): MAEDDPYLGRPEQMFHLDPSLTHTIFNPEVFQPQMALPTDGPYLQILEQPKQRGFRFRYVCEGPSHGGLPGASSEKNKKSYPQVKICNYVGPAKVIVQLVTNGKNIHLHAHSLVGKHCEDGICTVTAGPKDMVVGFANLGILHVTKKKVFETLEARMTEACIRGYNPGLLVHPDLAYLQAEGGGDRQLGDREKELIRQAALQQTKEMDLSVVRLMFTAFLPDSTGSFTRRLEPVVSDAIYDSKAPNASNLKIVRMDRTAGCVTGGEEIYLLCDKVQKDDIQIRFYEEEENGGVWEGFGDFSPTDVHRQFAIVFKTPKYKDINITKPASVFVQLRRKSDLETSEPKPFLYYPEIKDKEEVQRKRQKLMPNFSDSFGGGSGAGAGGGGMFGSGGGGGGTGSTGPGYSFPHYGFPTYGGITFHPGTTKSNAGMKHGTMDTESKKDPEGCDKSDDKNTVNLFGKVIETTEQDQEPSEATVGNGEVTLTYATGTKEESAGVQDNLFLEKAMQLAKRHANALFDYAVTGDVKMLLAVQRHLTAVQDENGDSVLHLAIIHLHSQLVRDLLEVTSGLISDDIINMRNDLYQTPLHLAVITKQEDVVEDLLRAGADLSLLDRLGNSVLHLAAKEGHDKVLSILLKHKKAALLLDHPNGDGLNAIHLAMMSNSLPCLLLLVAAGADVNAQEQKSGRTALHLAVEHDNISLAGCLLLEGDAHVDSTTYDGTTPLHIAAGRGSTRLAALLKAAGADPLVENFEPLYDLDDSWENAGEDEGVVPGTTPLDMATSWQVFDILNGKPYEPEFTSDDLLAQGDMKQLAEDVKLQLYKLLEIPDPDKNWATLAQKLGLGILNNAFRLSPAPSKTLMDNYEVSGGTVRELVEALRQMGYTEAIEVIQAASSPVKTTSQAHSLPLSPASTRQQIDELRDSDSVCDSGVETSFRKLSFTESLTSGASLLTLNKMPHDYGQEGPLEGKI
The experiment is described as follows: Inhibition of NFkappa p50 isolated from nuclear extract of human HeLa cells assessed as blockade of binding to biotinylated consesus sequence by chemiluminescence assay. The gist of the method: as §1

Transcription factor p65, sequence (Q04206 whole entry): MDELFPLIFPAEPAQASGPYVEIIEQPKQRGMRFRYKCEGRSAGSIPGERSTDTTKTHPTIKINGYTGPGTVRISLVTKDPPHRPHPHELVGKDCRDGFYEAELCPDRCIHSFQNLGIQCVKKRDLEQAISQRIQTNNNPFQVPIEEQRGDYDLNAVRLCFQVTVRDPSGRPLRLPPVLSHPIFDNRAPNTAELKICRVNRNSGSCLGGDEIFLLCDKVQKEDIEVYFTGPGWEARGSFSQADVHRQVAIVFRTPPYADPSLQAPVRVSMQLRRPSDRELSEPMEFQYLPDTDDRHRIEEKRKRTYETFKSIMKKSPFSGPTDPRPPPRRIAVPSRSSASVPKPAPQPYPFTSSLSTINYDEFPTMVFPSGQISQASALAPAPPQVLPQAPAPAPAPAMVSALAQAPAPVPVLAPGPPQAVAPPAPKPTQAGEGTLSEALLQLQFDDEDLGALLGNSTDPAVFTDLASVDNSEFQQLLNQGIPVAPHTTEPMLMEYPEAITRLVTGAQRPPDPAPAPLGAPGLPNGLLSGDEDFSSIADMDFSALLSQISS

Take `C=C(C)[C@H]1Cc2c(oc3cc(O)c(CC=C(C)C)c(=O)c-3c2O)C2=C1C(=O)C(=O)C(CC=C(C)C)C2=O` (stereo partly specified) [Artonin O]: the IC50 in experiment [1] and in experiment [2] was greater than 10 µM throughout.

Consider `CC1(C)C=Cc2cc3c(cc2O1)Oc1cc(O)ccc1C(=O)C3` [Artoristilbene], for which the IC50 in experiment [1] and in experiment [2] was greater than 10 µM each time.

Regarding `C=C(C)[C@H]1Cc2c(oc3c4c(cc(=O)c-3c2O)OC(C)(C)C=C4)-c2c(O)cc(O)c(O)c21` [artobiloxanthone], the figures for the IC50 in experiment [1] and in experiment [2] were 2.3 µM and 3.7 µM, respectively.

For the origin of these results see BindingDB's records for doi:10.1021/np1002065 (The Ohio State University, 2010).
